Data from ChEMBL document CHEMBL4825680, “Structure-based discovery of potent and selective small-molecule inhibitors targeting signal transducer and activator of transcription 3 (STAT3)” (Eur J Med Chem, 2021).
Active and inactive are the calls of the source. The rule behind the calls is not given here.

How the values were obtained:
Breast cancer cell line [1] = test: Antitumor activity against patient-derived breast cancer cells xenografted in NOD/SCID mouse assessed as reduction in Ki67 expression at 5 to 15 mg/kg, iv administered once daily for 20 days by immunohistochemical analysis; assay type: functional, organism-based; settings: Homo sapiens, dose 5-15 mg/kg, time 20.0 day
MDA-MB-468 [2] = test: Inhibition of cell invasion in human MDA-MB-468 cells incubated for 12 hrs by crystal violet staining based transwell assay; assay type: functional; settings: dose 1-3 µM
Outline: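 Cells seeded at 1.5×10^4–3×10^4 per well in the upper chamber of 8.0 µm pore Transwell inserts and treated with graded compound for 12 h. Non-invading cells removed with cotton. Invaded cells fixed in 4% paraformaldehyde, stained with crystal violet, photographed and counted. Triplicate.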

[3] = Toxicity in mouse xenografted with human MDA-MB-231-4175 cells assessed as morphological change in spleen at 5 to 15 mg/kg, […] once daily for 20 days by HE staining based assay; assay type: organism-based; settings: in vivo, iv, 480 h, dose 5-15 mg/kg, time 20 day
Outline: (§1)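 Female NOD-SCID mice aged 4–5 weeks, given 2×10^6–3×10^6 MDA-MB-231-4175 cells subcutaneously in the flank. At about 100 mm³ tumour volume, randomised n=6/group: vehicle (PBS with 15% Cremophor EL), 5 or 15 mg/kg intraperitoneally daily. Killed at day 20; heart, liver, spleen, lung and kidney collected for morphological examination.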

HCC70 [4] = test: Inhibition of cell migration in human HCC70 cells incubated for 12 to 96 hrs by wound healing assay; assay type: functional, cell-based; settings: dose 0.3-3 µM, time 12-96 hrs
Outline: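 Confluent monolayer (0.8–1.2×10^6 cells/well) scratched with a pipette tip, then treated with 0–3 µM compound until vehicle cells filled the gap. Imaged by microscope after about 12–96 h. Triplicate.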

[5] = Toxicity in mouse xenografted with human MDA-MB-231-4175 cells assessed as morphological change in lung at 5 to 15 mg/kg, […] once daily for 20 days by HE staining based assay; assay type: organism-based; settings: in vivo, iv, 480 h, dose 5-15 mg/kg, time 20 day; outline: as §1
MDA-MB-231 [6] = test: Induction of apoptosis in human MDA-MB-231 cells assessed as early apoptotic cells at 3 uM after 48 hrs by Annexin-V-FITC/propidium iodide staining based flow cytometric analysis (reference value: 2.98%); assay type: functional
[7] = biological target: T1, Signal transducer and activator of transcription 3 (Homo sapiens, UniProt P40763); test: Inhibition of STAT3 in human MDA231-LM2-4175 cells assessed as downregulation of Bcl-xL expression at 0.3 to 3 uM after 24 hrs by western blot analysis; assay type: cell-based; settings: dose 0.3-3 µM
T1 sequence (P40763 whole entry): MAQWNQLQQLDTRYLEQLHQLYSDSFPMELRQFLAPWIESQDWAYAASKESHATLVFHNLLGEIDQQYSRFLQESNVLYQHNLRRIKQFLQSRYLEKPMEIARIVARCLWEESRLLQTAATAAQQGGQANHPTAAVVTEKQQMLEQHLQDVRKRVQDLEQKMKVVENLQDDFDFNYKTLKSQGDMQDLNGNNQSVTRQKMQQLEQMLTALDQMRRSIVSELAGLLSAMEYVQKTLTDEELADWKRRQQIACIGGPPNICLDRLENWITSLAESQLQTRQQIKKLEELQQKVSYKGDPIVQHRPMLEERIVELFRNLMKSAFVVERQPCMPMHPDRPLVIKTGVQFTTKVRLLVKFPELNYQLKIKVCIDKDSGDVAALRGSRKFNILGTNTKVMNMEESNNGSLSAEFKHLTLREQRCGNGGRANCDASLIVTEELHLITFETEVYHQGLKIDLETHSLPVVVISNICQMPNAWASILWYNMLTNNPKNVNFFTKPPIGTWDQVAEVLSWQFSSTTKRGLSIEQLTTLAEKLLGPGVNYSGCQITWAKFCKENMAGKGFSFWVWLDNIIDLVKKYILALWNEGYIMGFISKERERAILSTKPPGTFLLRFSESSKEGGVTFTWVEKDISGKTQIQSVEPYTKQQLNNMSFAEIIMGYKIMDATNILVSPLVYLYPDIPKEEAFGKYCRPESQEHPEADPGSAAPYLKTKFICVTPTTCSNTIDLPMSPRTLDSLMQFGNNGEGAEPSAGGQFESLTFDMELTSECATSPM
Outline: (§2)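 TNBC cells given vehicle (0.1% DMSO) or graded compound levels for 24 h, lysed in RIPA with PMSF and phosphatase inhibitors. BCA-quantified lysate (20–50 µg) run on SDS-PAGE, transferred to PVDF, blocked in 5% BSA. Probed overnight at 4 °C for Bcl-xL, Mcl-1 and c-Myc, with β-actin. HRP secondary, ECL detection. Three independent experiments.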

[8] = biological target: T1, Signal transducer and activator of transcription 3; test: Inhibition of STAT3 phosphorylation at Ser727 residue in human MDA-MB-231 cells at 3 uM after 3 hrs by Western blotting analysis; assay type: cell-based
[9] = biological target: T1, Signal transducer and activator of transcription 3; test: Inhibition of STAT3 in human MDA231-LM2-4175 cells assessed as downregulation of c-Myc expression at 0.3 to 3 uM after 24 hrs by western blot analysis; assay type: cell-based; settings: dose 0.3-3 µM; outline: as §2
[10] = biological target: T1, Signal transducer and activator of transcription 3; test: Inhibition of STAT3 in human MDA-MB-231 cells assessed as downregulation of c-Myc expression at 0.3 to 3 uM after 24 hrs by western blot analysis; assay type: cell-based; settings: dose 0.3-3 µM; outline: as §2
HCC70 [11] = test: Inhibition of colony formation in human HCC70 cells at 0.3 uM after 10 to 15 days by crystal violet staining based assay; assay type: functional, cell-based; settings: time 10-15 day
Outline: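 Cells seeded at 0.5×10^3–1×10^3 per well; compound added the next day. Medium and compound renewed every 2–3 days. After about 10–15 days, colonies fixed with 4% paraformaldehyde, stained with crystal violet, scanned and quantified by image analysis. Triplicate.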

[12] = biological target: T1, Signal transducer and activator of transcription 3; test: Inhibition of STAT3 in human HCC70 cells assessed as downregulation of Mcl-1 expression at 0.3 to 3 uM after 24 hrs by western blot analysis; assay type: cell-based; settings: dose 0.3-3 µM; outline: as §2
HCC70 [13] = test: Effect on total STAT5 level in human HCC70 cells at 0.3 to 3 uM after 3 hrs by Western blotting analysis; assay type: functional, cell-based; settings: dose 0.3-3 µM
Outline: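 Breast cancer cells were treated with vehicle (0.1% DMSO) or compound, then lysed in RIPA with PMSF and phosphatase inhibitors. 20–50 μg protein was run on 8 or 12% SDS-PAGE, blotted to PVDF, blocked in 5% BSA, probed with primary antibodies overnight at 4 °C, then HRP secondaries, with ECL detection.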

MDA-MB-468 [14] = test: Induction of apoptosis in human MDA-MB-468 cells assessed as early apoptotic cells at 1 uM after 48 hrs by Annexin-V-FITC/propidium iodide staining based flow cytometric analysis (reference value: 2.66%); assay type: functional
[15] = biological target: T1, Signal transducer and activator of transcription 3; test: Inhibition of STAT3 phosphorylation at Tyr705 residue in human […] cells after 3 hrs by Western blotting analysis; assay type: cell-based; settings: MDA-MB-468, dose 0.3-3 µM
MDA-MB-468 [16] = test: Induction of apoptosis in human MDA-MB-468 cells assessed as viable cells at 3 uM after 48 hrs by Annexin-V-FITC/propidium iodide staining based flow cytometric analysis (reference value: 95.5%); assay type: functional; settings: read-out: Activity
Breast cancer cell line [17] = test: Antitumor activity against patient-derived breast cancer cells xenografted in NOD/SCID mouse assessed as reduction in Bcl-xL expression at 5 to 15 mg/kg, iv administered once daily for 20 days by Western blotting analysis; assay type: functional, organism-based; settings: Homo sapiens, dose 5-15 mg/kg, time 20.0 day
[18] = biological target: T1, Signal transducer and activator of transcription 3; test: Inhibition of STAT3 in human MDA231-LM2-4175 cells assessed as downregulation of Mcl-1 expression at 0.3 to 3 uM after 24 hrs by western blot analysis; assay type: cell-based; settings: dose 0.3-3 µM; outline: as §2
[19] = biological target: T1, Signal transducer and activator of transcription 3; test: Inhibition of STAT3 phosphorylation at Tyr705 residue in human HCC70 cells after 3 hrs by Western blotting analysis; assay type: cell-based; settings: dose 0.3-3 µM
[20] = Antitumor activity against patient-derived breast cancer cells xenografted in NOD/SCID mouse assessed as tumor growth inhibition at 15 mg/kg, ip administered once daily for 20 days; settings: Homo sapiens, Breast cancer cell line, 480 h, read-out: TGI
[21] = Toxicity in mouse xenografted with human MDA-MB-231-4175 cells assessed as morphological change in liver at 5 to 15 mg/kg, […] once daily for 20 days by HE staining based assay; assay type: organism-based; settings: in vivo, iv, dose 5-15 mg/kg, time 20 day; outline: as §1
MDA-MB-231 [22] = test: Induction of apoptosis in human MDA-MB-231 cells assessed as necrotic cells at 3 uM after 48 hrs by Annexin-V-FITC/propidium iodide staining based flow cytometric analysis (Rvb =0.543%); assay type: functional
MDA-MB-231 [23] = test: Induction of apoptosis in human MDA-MB-231 cells assessed as early apoptotic cells at 1 uM after 48 hrs by Annexin-V-FITC/propidium iodide staining based flow cytometric analysis (reference value: 2.98%); assay type: functional

Q: For `O=C(Cc1c(-c2ccccc2)nc2ccccn12)Nc1ccc2c(c1)S(=O)(=O)C=C2`, which Activity (Breast cancer cell line [1]) is on record?
A: The Activity was “Active”.

Q: And the inhibition (MDA-MB-468 [2])?
A: The inhibition was “Dose-Dependent Effect”.

Q: What about the Activity [3] of the same compound?
A: The Activity was “Non-Toxic”.

Q: And the inhibition (HCC70 [4])?
A: Its inhibition is “Dose-Dependent Effect”.

Q: And the Activity [5]?
A: The Activity was “Non-Toxic”.

Q: What about the Activity (MDA-MB-231 [6]) of the same compound?
A: Its Activity is 12.5%.

Q: And the inhibition [7]?
A: The inhibition was “Active”.

Q: And the inhibition [8]?
A: The inhibition was “Active”.

Q: What about the inhibition [9] of the same compound?
A: Its inhibition is “Active”.

Q: What about the inhibition [10] of the same compound?
A: Its inhibition is “Active”.

Q: What about the inhibition (HCC70 [11]) of the same compound?
A: The inhibition was “Active”.

Q: And the inhibition [12]?
A: Its inhibition is “Active”.

Q: What about the Activity (HCC70 [13]) of the same compound?
A: The Activity was “inactive”.

Q: What about the Activity (MDA-MB-468 [14]) of the same compound?
A: Its Activity is 24%.

Q: And the inhibition [15]?
A: Its inhibition is “Dose-Dependent Effect”.

Q: What about the viability at 3 µM (MDA-MB-468 [16]) of the same compound?
A: The viability at 3 µM was 38.6%.

Q: What about the Activity (Breast cancer cell line [17]) of the same compound?
A: The Activity was “Active”.

Q: What about the inhibition [18] of the same compound?
A: Its inhibition is “Active”.

Q: And the inhibition [19]?
A: Its inhibition is “Dose-Dependent Effect”.

Q: And the inhibition in vivo at 15 mg/kg [20]?
A: Its inhibition in vivo at 15 mg/kg is 68.9%.

Q: What about the Activity [21] of the same compound?
A: The Activity was “Non-Toxic”.

Q: What about the Activity (MDA-MB-231 [22]) of the same compound?
A: The Activity was 2.09%.

Q: And the Activity (MDA-MB-231 [23])?
A: The Activity was 7.38%.
